In ChEMBL document CHEMBL1129477, “Structure-activity relationships of the quinolone antibacterials against mycobacteria: effect of structural changes at N-1 and C-7” (J Med Chem, 1996) one finds MIC data, which are given here for 17 molecules.

Holding throughout (type): functional
In assay [1] the test system is Mycolicibacterium fortuitum. The assay can be described thus: Anti-bacterial activity tested against Mycobacterium fortuitum (ATCG 6841).
The test system of assay [2] is Pseudomonas aeruginosa. The assay can be described thus: Anti-bacterial activity tested against Gram-negative PA-7 bacterium. A digest of the protocol: (§1)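 Standard microtitration MIC determination (µg/mL) against four representative Gram-negative and Gram-positive bacterial strains.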
In assay [3] the test system is Mycolicibacterium smegmatis. In words: Anti-bacterial activity tested against Mycobacterium smegmatis (ATCG 19420).
Assay [4] has as its system Staphylococcus aureus. In words: Anti-bacterial activity was tested against Gram-positive SA-13 bacterium. A digest of the protocol: as §1
Assay [5] has as its system Escherichia coli. In words: Anti-bacterial activity was tested against Gram-negative EC-1 bacterium. A digest of the protocol: as §1
Assay [6] relates to Streptococcus pyogenes. In words: Anti-bacterial activity tested against Gram-positive SP1-1 bacterium. In short, it runs like this: as §1

≈ marks a conversion by molar mass, not a printed value. Bounds are passed on as bounds.

In the case of `CC1CN(c2cc3c(cc2F)c(=O)c(C(=O)O)cn3C2CCC2)CCN1` (stereo not given), the MIC in assay [1] is 0.25 µg/mL (≈ 0.696 µM); in assay [2], 1.6 µg/mL (≈ 4.45 µM); in assay [3], 1 µg/mL (≈ 2.78 µM); in assay [4], 3.1 µg/mL (≈ 8.63 µM); in assay [5], 0.4 µg/mL (≈ 1.11 µM); in assay [6], above 3.1 µg/mL.

Regarding `O=C(O)c1cn(C2CC2)c2cc(N3CCNCC3)c(F)cc2c1=O` [CIPROFLOXACIN], the minimum inhibitory concentration (MIC) turned out to be 0.06 µg/mL (≈ 0.181 µM) in assay [1], 0.2 µg/mL (≈ 0.604 µM) in assay [2], 0.25 µg/mL (≈ 0.754 µM) in assay [3] and 0.4 µg/mL (≈ 1.21 µM) in assay [6].

`CCC1CN(c2cc3c(cc2F)c(=O)c(C(=O)O)cn3-c2ccc(F)cc2F)CCN1` (stereo not given): the minimum inhibitory concentration (MIC) in assay [1] amounted to 0.25 µg/mL (≈ 0.579 µM); in assay [2], 3.1 µg/mL (≈ 7.19 µM); in assay [3] it was 1 µg/mL (≈ 2.32 µM); in assay [4], 0.4 µg/mL (≈ 0.927 µM); in assay [5], 0.4 µg/mL (≈ 0.927 µM); in assay [6], 0.8 µg/mL (≈ 1.85 µM).

With `CCN1CCN(c2cc3c(cc2F)c(=O)c(C(=O)O)cn3-c2ccc(F)cc2F)CC1`, the MIC in assay [1] was determined as 0.5 µg/mL (≈ 1.16 µM); in assay [2], 1.6 µg/mL (≈ 3.71 µM); in assay [3], 1 µg/mL (≈ 2.32 µM); in assay [4], 0.2 µg/mL (≈ 0.464 µM); in assay [5], 0.4 µg/mL (≈ 0.927 µM); in assay [6] it was 0.8 µg/mL (≈ 1.85 µM).

Regarding `C[C@@H]1CN(c2c(F)c(N)c3c(=O)c(C(=O)O)cn(C4CC4)c3c2F)C[C@H](C)N1` [SPARFLOXACIN], the minimum inhibitory concentration (MIC) in assay [1] stood at 0.06 µg/mL (≈ 0.153 µM); in assay [2] it was 0.8 µg/mL (≈ 2.04 µM); in assay [3], 0.13 µg/mL (≈ 0.331 µM); in assay [4], 0.05 µg/mL (≈ 0.127 µM); in assay [5], 0.025 µg/mL (≈ 0.0637 µM); in assay [6] it was 0.1 µg/mL (≈ 0.255 µM).

As for `NC1CCN(c2cc3c(cc2F)c(=O)c(C(=O)O)cn3C2CCC2)C1` (stereo not given), the MIC in assay [1] is 1 µg/mL (≈ 2.9 µM); in assay [2] it was 1.6 µg/mL (≈ 4.63 µM); in assay [3], 1 µg/mL (≈ 2.9 µM); in assay [4], 3.1 µg/mL (≈ 8.98 µM); in assay [5] it was 0.4 µg/mL (≈ 1.16 µM); in assay [6], 1.6 µg/mL (≈ 4.63 µM).

With `CC(C)n1cc(C(=O)O)c(=O)c2cc(F)c(N3CCNCC3)cc21`, the MIC was 1 µg/mL (≈ 3 µM) in assay [1]; 1.6 µg/mL (≈ 4.8 µM) in assay [2]; 4 µg/mL (≈ 12 µM) in assay [3]; above 3.1 µg/mL in assay [4]; 0.8 µg/mL (≈ 2.4 µM) in assay [5]; above 3.1 µg/mL in assay [6].

As for `CN1CCN(c2cc3c(cc2F)c(=O)c(C(=O)O)cn3-c2ccc(F)cc2F)CC1`, the MIC in assay [1] came to 0.25 µg/mL (≈ 0.599 µM); in assay [2], 0.8 µg/mL (≈ 1.92 µM); in assay [3], 0.5 µg/mL (≈ 1.2 µM); in assay [4], 0.2 µg/mL (≈ 0.479 µM); in assay [5], 0.2 µg/mL (≈ 0.479 µM); in assay [6] it was 1.6 µg/mL (≈ 3.83 µM).

For `CC(C)CN1CCN(c2cc3c(cc2F)c(=O)c(C(=O)O)cn3C2CC2)CC1`, the minimum inhibitory concentration (MIC) amounted to 1 µg/mL (≈ 2.58 µM) in assay [1]; 1.6 µg/mL (≈ 4.13 µM) in assay [2]; 0.25 µg/mL (≈ 0.645 µM) in assay [3]; 0.4 µg/mL (≈ 1.03 µM) in assay [4]; 0.2 µg/mL (≈ 0.516 µM) in assay [5]; 1.6 µg/mL (≈ 4.13 µM) in assay [6].

As to `O=C(O)c1cn(-c2ccc(F)cc2F)c2cc(N3CCNCC3)c(F)cc2c1=O`, the minimum inhibitory concentration (MIC) was found to be 0.25 µg/mL (≈ 0.62 µM) in assay [1]; 0.2 µg/mL (≈ 0.496 µM) in assay [2]; 0.5 µg/mL (≈ 1.24 µM) in assay [3]; 0.4 µg/mL (≈ 0.992 µM) in assay [4]; 0.1 µg/mL (≈ 0.248 µM) in assay [5]; 0.4 µg/mL (≈ 0.992 µM) in assay [6].

Consider `CC(C)(C)n1cc(C(=O)O)c(=O)c2cc(F)c(N3CCNCC3)cc21`, for which the minimal inhibitory concentration (MIC) in assay [1] was below 0.03 µg/mL; in assay [2], 0.4 µg/mL (≈ 1.15 µM); in assay [3], 0.13 µg/mL (≈ 0.374 µM); in assay [4] it was 0.8 µg/mL (≈ 2.3 µM); in assay [5] it was 0.2 µg/mL (≈ 0.576 µM); in assay [6] it was 1.6 µg/mL (≈ 4.61 µM).

In the case of `CNCC1CCN(c2cc3c(cc2F)c(=O)c(C(=O)O)cn3C(C)(C)C)C1` (stereo not given), the minimum inhibitory concentration (MIC) in assay [1] is 0.13 µg/mL (≈ 0.346 µM); in assay [2] it was 1.6 µg/mL (≈ 4.26 µM); in assay [3] it was 0.25 µg/mL (≈ 0.666 µM); in assay [4], 0.2 µg/mL (≈ 0.533 µM); in assay [5], 0.4 µg/mL (≈ 1.07 µM); in assay [6], 0.2 µg/mL (≈ 0.533 µM).

As for `CCCCN1CCN(c2cc3c(cc2F)c(=O)c(C(=O)O)cn3C2CC2)CC1`, the minimal inhibitory concentration (MIC) is 1 µg/mL (≈ 2.58 µM) in assay [1]; 1.6 µg/mL (≈ 4.13 µM) in assay [2]; 0.5 µg/mL (≈ 1.29 µM) in assay [3]; 0.4 µg/mL (≈ 1.03 µM) in assay [4]; 0.1 µg/mL (≈ 0.258 µM) in assay [5]; above 3.1 µg/mL in assay [6].

On to `CC1CN(c2cc3c(cc2F)c(=O)c(C(=O)O)cn3C(C)(C)C)CC(C)N1` (stereo not given), for which the MIC in assay [1] was 0.06 µg/mL (≈ 0.16 µM); in assay [2], 1.6 µg/mL (≈ 4.26 µM); in assay [3] it was 0.06 µg/mL (≈ 0.16 µM); in assay [4] it was 0.4 µg/mL (≈ 1.07 µM); in assay [5], 0.2 µg/mL (≈ 0.533 µM); in assay [6], above 3.1 µg/mL.

For `CC(C)CN1CCN(c2cc3c(cc2F)c(=O)c(C(=O)O)cn3-c2ccc(F)cc2F)CC1`, the minimal inhibitory concentration (MIC) is 2 µg/mL (≈ 4.35 µM) in assay [1]; above 3.1 µg/mL in assay [2]; 4 µg/mL (≈ 8.71 µM) in assay [3]; 0.8 µg/mL (≈ 1.74 µM) in assay [4]; 3.1 µg/mL (≈ 6.75 µM) in assay [5]; above 3.1 µg/mL in assay [6].

For `CNCC1CCN(c2cc3c(cc2F)c(=O)c(C(=O)O)cn3C2CC2)C1` (stereo not given), the MIC in assay [1] came out at 0.25 µg/mL (≈ 0.696 µM); in assay [2] it was 0.8 µg/mL (≈ 2.23 µM); in assay [3] it was 0.5 µg/mL (≈ 1.39 µM); in assay [4] it was 0.2 µg/mL (≈ 0.556 µM); in assay [5], 0.2 µg/mL (≈ 0.556 µM); in assay [6], 0.1 µg/mL (≈ 0.278 µM).

As for `CC1CN(c2cc3c(cc2F)c(=O)c(C(=O)O)cn3C(C)C)CCN1` (stereo not given), the MIC in assay [1] was 0.5 µg/mL (≈ 1.44 µM); in assay [2], 3.1 µg/mL (≈ 8.92 µM); in assay [3] it was 2 µg/mL (≈ 5.76 µM); in assay [4], 3.1 µg/mL (≈ 8.92 µM); in assay [5], 0.8 µg/mL (≈ 2.3 µM); in assay [6] it was above 3.1 µg/mL.

For orientation: MIC means the smallest concentration in the dilution series that meets the test's criterion for growth inhibition. A lower MIC goes with inhibition by little substance.
